The assay has as its target Growth factor receptor-bound protein 2 (Homo sapiens, UniProt P62993). Kind of assay: Binding affinity to GST-tagged recombinant Grb2 SH2 domain by Biacore assay. The gist of the method: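 Surface plasmon resonance (Biacore) binding to the Grb2-SH2 domain, reported as Kd. Values are means of two experiments, with standard deviation given.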

Numbered stars: 1 amine (or outer) side, 2 acyl side, 3 side chain; on linkers, the order of the positions; unused ones are H or OH. Bridge positions count the residues as written; N and C are the ends. Square brackets hold non-standard residues; d marks the D form. Peptide text beside a SMILES is read from it. pY = N[C@@H](Cc1ccc(OP(=O)(O)O)cc1)C(=O)O; X1 = O=C(C1(N[*:1])CCCNC1)[*:2]

Sequence of Growth factor receptor-bound protein 2 (P62993 whole entry, the tested form may be a part): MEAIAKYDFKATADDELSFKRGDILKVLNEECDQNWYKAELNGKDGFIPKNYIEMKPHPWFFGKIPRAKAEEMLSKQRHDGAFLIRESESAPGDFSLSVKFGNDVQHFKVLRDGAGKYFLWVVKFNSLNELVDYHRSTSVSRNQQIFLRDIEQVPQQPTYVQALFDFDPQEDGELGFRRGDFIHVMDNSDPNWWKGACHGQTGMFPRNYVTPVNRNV

Regarding `NC(=O)C[C@H]1NC(=O)C2(CCCCC2)NC(=O)[C@@H](Cc2ccc(OP(=O)(O)O)cc2)NC(=O)C[S@@+]([O-])C[C@H](C(N)=O)NC(=O)[C@@H](Cc2ccc3ccccc3c2)NC1=O` (single isomer, unassigned), the Kd came out at 4800 nM.
With `CC(C)[C@@H]1NC(=O)[C@H](CC(N)=O)NC(=O)C2(CCCNC2)NC(=O)[C@H](Cc2ccc(OP(=O)(O)O)cc2)NC(=O)CSC[C@@H](C(N)=O)NC1=O` (some centres not stated) ({CH2CO}-[pY][X1]NVC-NH2; thioether N-5) the figure was 359 nM.

These data come from ChEMBL document CHEMBL1151863, “Discovery of thioether-bridged cyclic pentapeptides binding to Grb2-SH2 domain with high affinity” (Bioorg Med Chem Lett, 2009).
